pIC50: −log10 of the molar value. Values after ≈ are worked out from the molar mass of the structure shown.
Experiments:
Staphylococcus aureus [1] = test: Antibacterial activity against methicillin-resistant Staphylococcus aureus SAU1009; assay type: functional
How it was run: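 MIC against MRSA strain SAU1009.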

Staphylococcus aureus [2] = test: Antibacterial activity against Staphylococcus aureus in po dosed mouse septicemia model; assay type: functional
[3] = molecular target: T1, Amine oxidase [flavin-containing] A (Homo sapiens, UniProt P21397); test: Inhibition of human recombinant MAO-A expressed in yeast after 1 hr by luciferin-based luminescence assay
T1 sequence (P21397 whole entry): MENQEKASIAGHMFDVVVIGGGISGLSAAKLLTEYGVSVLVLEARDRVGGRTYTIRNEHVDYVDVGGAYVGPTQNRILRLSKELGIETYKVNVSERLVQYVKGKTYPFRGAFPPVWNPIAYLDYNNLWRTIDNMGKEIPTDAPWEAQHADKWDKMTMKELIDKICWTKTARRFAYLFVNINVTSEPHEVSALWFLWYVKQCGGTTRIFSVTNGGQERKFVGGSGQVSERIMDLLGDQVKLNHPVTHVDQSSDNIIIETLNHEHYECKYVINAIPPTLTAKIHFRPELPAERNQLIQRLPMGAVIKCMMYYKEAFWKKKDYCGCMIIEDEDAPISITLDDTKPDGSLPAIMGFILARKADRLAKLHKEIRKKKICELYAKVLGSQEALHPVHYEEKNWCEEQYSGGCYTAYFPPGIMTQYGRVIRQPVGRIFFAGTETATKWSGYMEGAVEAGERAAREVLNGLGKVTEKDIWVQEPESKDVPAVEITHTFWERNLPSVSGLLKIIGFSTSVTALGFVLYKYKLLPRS

Staphylococcus aureus [4] = test: Antibacterial activity against methicillin-resistant Staphylococcus aureus; assay type: functional
[5] = Myelosuppression activity against human CD34-positive blood stem/progenitor cells assessed as growth inhibition after 9 to 10 days by CellTiter-Glo luminescent assay
Enterococcus faecalis = test: Bacteriostatic activity against vancomycin-sensitive Enterococcus faecalis; assay type: functional
Enterococcus faecium [6] = test: Bacteriostatic activity against vancomycin-sensitive Enterococcus faecium; assay type: functional
Enterococcus faecium [7] = test: Bacteriostatic activity against vancomycin-resistant Enterococcus faecium; assay type: functional
Enterococcus = test: Bacteriostatic activity against vancomycin-sensitive Enterococcus; assay type: functional

Work on `N#Cc1ccc(-c2ccc(N3C[C@H](CO)OC3=O)c(F)c2F)cn1` yielded an MIC (Staphylococcus aureus [1]) of 1 µg/mL (≈ 3.02 µM).

In the case of `O=C1OCCN1c1ccc(-c2ccc(N3C[C@H](CO)OC3=O)c(F)c2F)cn1`, the MIC (Staphylococcus aureus [1]) was 0.5 µg/mL (≈ 1.28 µM).

For `O=C1C=CN(c2c(F)cc(N3C[C@H](Cn4ccnn4)OC3=O)c(F)c2F)CC1`, the ED50 (Staphylococcus aureus [2]) was 10 mg/kg, the pIC50 [3] was < 3.59 and the MIC (Staphylococcus aureus [1]) was 1 µg/mL (≈ 2.54 µM).

`N#Cc1ccc(-c2ccc(N3C[C@H](CO)OC3=O)cc2F)cn1` showed an MIC (Staphylococcus aureus [1]) of 0.25 µg/mL (≈ 0.798 µM).

For `Cn1nnc(-c2ccc(-c3ccc(N4C[C@H](COP(=O)(O)O)OC4=O)cc3F)cn2)n1` [TEDIZOLID PHOSPHATE], the MIC90 (Staphylococcus aureus [4]) was 0.5 µg/mL, the IC50 [5] was 0.2 µg/mL and the pIC50 [3] was 5.40.

Compound `CN[C@H](CC(C)C)C(=O)N[C@H]1C(=O)N[C@@H](CC(N)=O)C(=O)N[C@H]2C(=O)N[C@H]3C(=O)N[C@H](C(=O)N[C@H](C(=O)O)c4cc(O)cc(O)c4-c4cc3ccc4O)[C@H](O)c3ccc(c(Cl)c3)Oc3cc2cc(c3O[C@@H]2O[C@H](CO)[C@@H](O)[C@H](O)[C@H]2O[C@H]2C[C@](C)(N)[C@H](O)[C@H](C)O2)Oc2ccc(cc2Cl)[C@H]1O` [VANCOMYCIN] has an MIC50 (Enterococcus faecalis) of 0.5 µg/mL (≈ 0.345 µM), an MIC90 (Enterococcus faecalis) of 1 µg/mL (≈ 0.69 µM) and an MIC50 (Enterococcus faecium [6]) of 0.5 µg/mL (≈ 0.345 µM). For the same compound, the MIC90 (Enterococcus faecium [6]) was 0.5 µg/mL (≈ 0.345 µM), the MIC50 (Enterococcus faecium [7]) was > 128 µg/mL and the MIC90 (Enterococcus faecium [7]) was > 128 µg/mL. It also gave an MIC50 (Enterococcus) of 0.5 µg/mL (≈ 0.345 µM) and an MIC90 (Enterococcus) of 2 µg/mL (≈ 1.38 µM).

For `CC(=O)NC[C@H]1CN(c2ccc(N3C=CC(=O)CC3)c(F)c2F)C(=O)O1`, the ED50 (Staphylococcus aureus [2]) was 15.9 mg/kg, the pIC50 [3] was < 3.56 and the MIC (Staphylococcus aureus [1]) was 1 µg/mL (≈ 2.74 µM).

With `Cn1nnc(-c2ccc(-c3ccc(N4C[C@H](CO)OC4=O)cc3F)cn2)n1` [TEDIZOLID] the MIC (Staphylococcus aureus [1]) was 0.25 µg/mL (≈ 0.675 µM).

Work on `COC(=O)NC[C@H]1CN(c2cc(F)c(N3C=CC(=O)CC3)c(F)c2F)C(=O)O1` yielded an ED50 (Staphylococcus aureus [2]) of 6.3 mg/kg, a pIC50 [3] of 4.21 and an MIC (Staphylococcus aureus [1]) of 2 µg/mL (≈ 5.01 µM).

From ChEMBL document CHEMBL3286113, “New potent antibacterial oxazolidinone (MRX-I) with an improved class safety profile” (J Med Chem, 2014)
